# pIC50: −log10 of the molar value.
# Experiments:
# [1] = test system: Human immunodeficiency virus 1; test: Inhibitory activity against HIV-1 mutant strain 181C; type: functional, organism-based
# Summary of the method: (§1)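 Mutant HIV-1 made by recombining mutant PR-RT sequence into a PR-RT-deleted HXB2 proviral clone. Serial compound concentrations plated, then virus (200 CCID50/well) and MT4 cells (30 000 cells/well; RPMI 1640, 10% FCS) added; 5 days at 37 °C, 5% CO2; viability read by MTT. EC50 = concentration giving 50% infection versus drug-free control; mock-infected cultures run in parallel for toxicity.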
# [2] = test system: Human immunodeficiency virus 1; test: Inhibitory activity against wild type HIV-1 LAI cell line; type: functional, organism-based; conditions: Human immunodeficiency virus 1, LAI
# Summary of the method: (§2)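 MT4 human T-lymphoblastoid cells were grown in RPMI 1640 with 10% fetal calf serum and antibiotics at 37 °C and 5% CO2. A compound concentration series was combined with HIV-1 LAI at 200 CCID50/well and 30 000 cells/well. Mock-infected cultures with the same concentrations were run in parallel to measure cytotoxicity. After 5 days, cell viability was read by MTT colorimetry. EC50 is the concentration giving 50% infection versus the drug-free control.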
# [3] = test system: Human immunodeficiency virus 1; test: Inhibitory activity against HIV-1 mutant strain 103N; type: functional, organism-based; summary of the method: as §1
# [4] = test system: Human immunodeficiency virus 1; test: Selectivity index of cytotoxic activity (CC50) to inhibitory activity (IC50) relative to LAI cell line; type: functional; summary of the method: as §2
# [5] = test system: Human immunodeficiency virus 1; test: Inhibitory activity against HIV-1 mutant strain 188L; type: functional, organism-based; summary of the method: as §1
SMILES,pIC50 [1],pIC50 [2],pIC50 [3],Selectivity index [4],pIC50 [5]
CCc1c(C)nc(O)c(N(C)C)c1Cc1c(C)cc(C)cc1C,5.00,5.00,5.00,1,–
CCOC(=O)/C(C#N)=C\c1cccc(C(=O)c2c(CC)c(C)nc(O)c2N(C)C)c1,–,6.82,–,631,–
CCc1c(C)nc(O)c(N(C)C)c1C(=O)c1cccc(/C=C\c2ccccc2)c1,–,5.90,–,79,–
CCc1c(C)nc(O)c(N(C)C)c1C(=O)c1cccc(N(C)C)c1,–,6.41,–,251,–
CCc1c(C)nc(O)c(N(C)C)c1C(=O)c1cccc(N2CCCC2=O)c1,–,7.40,–,2510,–
CCc1c(C)nc(O)c(N(C)C)c1C(=O)c1cccc(/C=C/c2ccccn2)c1,–,7.15,–,1260,–
CCc1c(C)nc(O)c(N(C)C)c1C(=O)c1cccc(-c2ccco2)c1,–,7.22,–,158,–
CCc1c(C)nc(O)c(N(C)C)c1C(=O)c1cccc(/C=C/c2ccoc2)c1,–,7.15,–,631,–
CCc1c(C)nc(O)c(N(C)C)c1C(=O)c1cccc(/C=C\c2nccs2)c1,–,6.82,–,501,–
CCc1c(C)nc(O)c(N(C)C)c1C(=O)c1cccc(/C=C/c2cccs2)c1,–,7.15,–,1260,–
CC/C=C/c1cccc(C(=O)c2c(CC)c(C)nc(O)c2N(C)C)c1,–,7.30,–,1260,–
CCc1c(C)nc(O)c(N(C)C)c1C(=O)c1cccc(-c2nccs2)c1,–,6.60,–,40,–
CCc1c(C)nc(O)c(N(C)C)c1C(=O)c1cccc(/C=C\Cc2ccccc2)c1,–,5.80,–,32,–
CCc1c(C)nc(O)c(N(C)C)c1C(=O)c1cccc(NC(C)=O)c1,–,6.92,–,794,–
CCc1c(C)nc(O)c(N(C)C)c1Cc1ccc(C)c(C)c1,6.40,7.40,6.00,2510,–
CCNC(=O)Nc1cccc(C(=O)c2c(CC)c(C)nc(O)c2N(C)C)c1,–,5.70,–,50,–
CCc1c(C)nc(O)c(N(C)C)c1C(=O)c1cccc(CN)c1,–,6.41,–,251,–
CCc1c(C)nc(O)c(N(C)C)c1Cc1nccn1C,–,4.00,–,1,4.00
CCc1c(C)nc(O)c(N(C)C)c1C(=O)c1cccc(/C=C/c2ccccc2)c1,–,6.60,–,398,–
CCOc1cccc(Cc2c(CC)c(C)nc(O)c2N(C)C)c1,–,8.00,–,794,–

SMILES,pIC50 [1],pIC50 [2],pIC50 [3],Selectivity index [4],pIC50 [5]
CCc1c(C)nc(O)c(N(C)C)c1C(=O)c1cc(F)cc(C(F)(F)F)c1,–,8.52,–,31600,–
CCc1c(C)nc(O)c(N(C)C)c1C(=O)c1cccc(NS(C)(=O)=O)c1,–,6.00,–,100,–
CCc1c(C)nc(O)c(N(C)C)c1Cc1ccc(Cl)cc1,5.20,6.72,–,50,–
CCc1c(C)nc(O)c(N(C)C)c1Cc1ccc(C(F)(F)F)cc1,5.00,5.80,5.00,6,–
CCc1c(C)nc(O)c(N(C)C)c1Cc1cccc(C)c1C,5.60,7.00,5.60,200,–
CCc1c(C)nc(O)c(N(C)C)c1C(=O)c1cccc(C)c1,–,8.70,–,39800,5.70
CCc1c(C)nc(O)c(N(C)C)c1Cc1cc(C)ccc1C,–,6.82,5.70,631,–
CCc1c(C)nc(O)c(N(C)C)c1C(=O)c1cccc(N(CC)CC)c1,–,5.70,–,50,–
CCc1c(C)nc(O)c(N(C)C)c1C(=O)c1cccc(/C=C(\C#N)c2cccnc2)c1,–,7.22,–,200,–
CCc1c(C)nc(O)c(N(C)C)c1C(=O)c1cccc(/C=C/c2ccco2)c1,–,7.70,–,5010,–
CCc1c(C)nc(O)c(N(C)C)c1Cc1ccc(-c2ccccc2)cc1,5.00,5.40,5.00,3,–
CCc1c(C)nc(O)c(N(C)C)c1C(=O)c1cccc(CNC(C)=O)c1,–,6.41,–,251,–
CCc1c(C)nc(O)c(N(C)C)c1C(=O)c1cccc(/C=C(\C#N)c2ccccc2)c1,–,6.00,–,16,–
CCc1c(C)nc(O)c(N(C)C)c1C(=O)c1c(F)cccc1F,–,7.30,–,2000,–
CCc1c(C)nc(O)c(N(C)C)c1C(=O)c1cccc(C=C(C#N)C#N)c1,–,8.00,–,3980,–
CCc1c(C)nc(O)c(N(C)C)c1C(=O)c1cccc(/C=C/c2nccs2)c1,–,7.52,–,3160,–
CCc1c(C)nc(O)c(N(C)C)c1Cc1ccc(OC)c(C)c1,–,6.41,–,251,–
CCc1c(C)nc(O)c(N(C)C)c1C(=O)c1cccc(-n2cccc2)c1,–,7.15,–,631,–
CCc1c(C)nc(O)c(N(C)C)c1C(=O)c1cccc(C#Cc2ccccc2)c1,–,6.82,–,631,–
CCc1c(C)nc(O)c(N(C)C)c1C(=O)c1cccc(-c2ccccc2)c1,–,6.41,–,251,–

SMILES,pIC50 [1],pIC50 [2],pIC50 [3],Selectivity index [4],pIC50 [5]
CCc1c(C)nc(O)c(N(C)C)c1C(=O)c1ccc(C#N)cc1,–,5.50,–,32,–
CCc1c(C)nc(O)c(N(C)C)c1C(=O)c1cccc(COc2ccccc2)c1,–,7.52,–,2510,–
CCc1c(C)nc(O)c(N(C)C)c1C(=O)c1cccc(C(C)O)c1 (stereo not given),–,7.30,–,2000,–
CCc1c(C)nc(O)c(N(C)C)c1Cc1nccs1,6.30,7.22,5.70,1580,–
CCc1c(C)nc(O)c(N(C)C)c1C(=O)c1cccc(/C=C\c2ccccn2)c1,–,5.80,–,63,–
CCc1c(C)nc(O)c(N(C)C)c1C(=O)c1cccc(/C=C\c2cnccn2)c1,–,6.72,–,501,–
CCc1c(C)nc(O)c(N(C)C)c1C(=O)c1cccc(/C=C/c2ccsc2)c1,–,7.00,–,1000,–
CCc1c(C)nc(O)c(N(C)C)c1Cc1ccnc2ccccc12,4.20,5.30,4.10,20,–
CCc1c(C)nc(O)c(N(C)C)c1C(=O)c1cccc(/C=C\c2ccco2)c1,–,7.22,–,794,–
CCc1c(C)nc(O)c(N(C)C)c1Cc1ccc(Br)cc1,–,5.80,–,63,–
CCc1c(C)nc(O)c(N(C)C)c1C(=O)c1cccc(/C=C\c2ccncc2)c1,–,7.22,–,794,–
CCc1c(C)nc(O)c(N(C)C)c1Cc1ccc(N(C)C)cc1,5.00,5.90,5.00,8,–
CCc1c(C)nc(O)c(N(C)C)c1C(=O)c1cccc(/C=C\c2cccnc2)c1,–,7.15,–,631,–
CCc1c(C)nc(O)c(N(C)C)c1Cc1ccc(C)cc1C,4.00,5.00,4.00,10,–
CCc1c(C)nc(O)c(N(C)C)c1C(=O)c1cccc(/C=C(\C#N)c2cccs2)c1,–,6.72,–,126,–
CCc1c(C)nc(O)c(N(C)C)c1C(=O)c1cccc(/C=C/c2ccncc2)c1,–,8.00,–,10000,–
CCc1c(C)nc(O)c(N(C)C)c1C(=O)c1cccc(/C=C/c2cccn2C)c1,–,6.51,–,158,–
CCc1c(C)nc(O)c(N(C)C)c1Cc1ccc(C)cc1,5.00,6.51,4.90,316,–

# — ChEMBL document CHEMBL1138799, “4-benzyl- and 4-benzoyl-3-dimethylaminopyridin-2(1H)-ones, a new family of potent anti-HIV agents: optimization and in vitro evaluation against clinically important HIV mutant strains” (J Med Chem, 2004)
